From ChEMBL document CHEMBL1158468, “Synthesis, structure-activity relationships, and in vivo evaluation of N3-phenylpyrazinones as novel corticotropin-releasing factor-1 (CRF1) receptor antagonists” (J Med Chem, 2009)

Biological target: T1, Corticotropin-releasing factor receptor 1 (Rattus norvegicus, UniProt P35353)
T1 sequence (P35353 whole entry): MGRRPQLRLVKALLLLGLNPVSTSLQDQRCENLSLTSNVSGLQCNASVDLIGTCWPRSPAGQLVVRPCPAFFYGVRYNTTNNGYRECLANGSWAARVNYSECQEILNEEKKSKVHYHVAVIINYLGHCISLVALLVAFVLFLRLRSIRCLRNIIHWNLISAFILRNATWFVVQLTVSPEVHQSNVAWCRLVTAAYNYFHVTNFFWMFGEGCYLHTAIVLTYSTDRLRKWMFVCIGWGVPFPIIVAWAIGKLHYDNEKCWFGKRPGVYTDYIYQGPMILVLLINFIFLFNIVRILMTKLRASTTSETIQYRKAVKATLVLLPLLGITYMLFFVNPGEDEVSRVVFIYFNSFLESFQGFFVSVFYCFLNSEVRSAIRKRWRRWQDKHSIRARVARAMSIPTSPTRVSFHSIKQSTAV
Assay: Displacement of [125I]Tyr-ovine-CRF from CRF1 receptor in rat frontal cortex homogenate by gamma counting
Type: tissue-based
Method in brief: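 Washed homogenates of frozen rat frontal cortex (CRF1, 25 μg/well) or porcine choroid plexus (CRF2, 10 μg/well) in 50 mM Hepes pH 7.0, 10 mM MgCl2, 2 mM EGTA, protease inhibitors, 0.005% Triton X-100. Ligand 150 pM 125I-ovine-CRF (CRF1) or 100 pM 125I-sauvagine (CRF2). Incubation 2 h at 21 °C, then filtration and gamma counting. Nonspecific binding: 1 μM CRF1 reference antagonist or 1 μM α-helical CRF(9-41). IC50 from 5- or 10-point curves by nonlinear regression.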

| Structure (SMILES) | IC50 [nM] |
| --- | --- |
| COC[C@H](C)n1cc(Cl)nc(Nc2cc(C)c(OC)cc2C)c1=O | 5.8 |
| C=Cc1cn([C@H](C)C2CC2)c(=O)c(Nc2ccc(OC)nc2C(F)(F)F)n1 | 1200 |
| COC[C@@H](C)n1cc(Cl)nc(Nc2c(C)cc(C)cc2C)c1=O | 12 |
| CCC(CC)Cn1cc(Cl)nc(Nc2c(C)cc(C)cc2C)c1=O | 39 |
| CCc1cn([C@H](C)C2CC2)c(=O)c(Nc2ccc(OC)nc2C(F)(F)F)n1 | 180 |
| CCN(c1c(Cl)cc(OC)cc1Cl)c1nccn([C@H](C)C2CC2)c1=O | 34 |
| CCCC(CCC)n1cc(Cl)nc(Nc2c(C)cc(C)cc2C)c1=O | 2.4 |
| COc1ccc(Nc2nc(Cl)cn([C@H](C)C3CC3)c2=O)c(C(F)(F)F)n1 | 1.8 |
| CC[C@H](C1CC1)n1cc(Cl)nc(Nc2cc(C)c(C)cc2C)c1=O | 2.4 |
| COCC(COC)n1cc(Cl)nc(Nc2cc(C)c(OC)cc2C)c1=O | 2.1 |
| COc1ccc(Nc2nccn([C@H](C)C3CC3)c2=O)c(C(F)(F)F)n1 | 150 |
| CC[C@H](C1CC1)n1cc(Cl)nc(Nc2ccc(Cl)cc2)c1=O | 180 |
| COC[C@@H](C1CC1)n1cc(Cl)nc(Nc2cc(C)c(O)cc2C)c1=O | 280 |
| CC[C@H](C1CC1)n1cc(Cl)nc(Nc2c(C)cccc2Cl)c1=O | 9.3 |
| COc1ccc(Nc2nc(C)cn([C@H](C)C3CC3)c2=O)c(C(F)(F)F)n1 | 3.8 |
| COC[C@@H](C1CC1)n1cc(Cl)nc(Nc2cc(C)c(OCc3ccccc3)cc2C)c1=O | 910 |

Stronger by IC50, values ahead:

| IC50 [nM] | Structure (SMILES) |
| --- | --- |
| 1.4 | CC[C@H](COC)n1cc(Cl)nc(Nc2c(C)cc(C)cc2C)c1=O |
| 0.42 | COc1cc(C)c(Nc2nc(Cl)cn([C@H](C)C3CC3)c2=O)cc1C |
| 0.52 | CC[C@H](C1CC1)n1cc(Cl)nc(Nc2c(C)cc(OC)cc2C)c1=O |
| 1.2 | CC[C@H](C1CC1)n1cc(Cl)nc(Nc2c(Cl)cc(C#N)cc2Cl)c1=O |
| 0.59 | CC[C@H](COC)n1cc(Cl)nc(Nc2cc(C)c(OC)cc2C)c1=O |
| 0.27 | CC[C@H](C1CC1)n1cc(Cl)nc(Nc2cc(C)c(OC)cc2C)c1=O |
| 0.8 | CCC(CC)n1cc(Cl)nc(Nc2cc(C)c(OC)cc2C)c1=O |
| 1.5 | CCOc1cc(C)c(Nc2nc(Cl)cn([C@@H](COC)C3CC3)c2=O)cc1C |
| 0.53 | CC[C@H](C1CC1)n1cc(Cl)nc(Nc2c(C)cc(Cl)cc2Cl)c1=O |
